Assays:
[1] = biological target: Protein kinase C delta type (Homo sapiens, UniProt Q05655); test: Activation of PKCdelta (unknown origin) after 40 mins
Method in brief: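 In vitro PKCδ phosphorylation of a PKC peptide substrate, with 0.05 mg/mL phosphatidylserine and no diacylglycerol. Compounds were tested as a twelve-point semilog dilution series starting at 10 µM. The reaction was started with ATP and run 40 min at room temperature.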

HeLa = test: Induction of necrosis in human HeLa cells assessed as remaining metabolic activity after 30 mins by resazurin dye-based assay; format: functional; details: 0.5 h, read-out: LC50 (the source's name)
Method in brief: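 HeLa cells were exposed to increasing concentrations up to 400 µM for 30 min at 37 °C. Metabolic activity was then measured with a resazurin-based dye (PrestoBlue). LC50 is the concentration giving 50% loss of metabolic activity.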

Keratinocyte [2] = test: Induction of proimflammatory activity in human primary epidermal keratinocytes assessed as IL-8 release after 6 hrs relative to ingenol 3-angelate; format: functional
Method in brief: (§1)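 Adult log-phase primary epidermal keratinocytes were seeded at 10,000 cells/well. Cells were incubated with titrated compound for 6 h at 37 °C in 5% CO2. Secreted IL8 was measured by Meso Scale 4-spot cytokine plates or by HTRF. EC50 and Emax were referenced to the maximal response of ingenol 3-angelate.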

Keratinocyte [3] = test: Induction of proimflammatory activity in human primary epidermal keratinocytes assessed as IL-8 release after 6 hrs; format: functional, cell-based; method in brief: as §1
Keratinocyte [4] = test: Induction of proimflammatory activity in human primary epidermal keratinocytes assessed as TNFalpha release after 6 hrs relative to ingenol 3-angelate; format: functional
Method in brief: (§2)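 Adult log-phase primary epidermal keratinocytes were seeded at 10,000 cells/well. Cells were incubated with titrated compound for 6 h at 37 °C in 5% CO2. Secreted TNFα was measured by Meso Scale 4-spot cytokine plates. EC50 and Emax were referenced to the maximal response of ingenol 3-angelate.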

Keratinocyte [5] = test: Induction of proimflammatory activity in human primary epidermal keratinocytes assessed as TNFalpha release after 6 hrs; format: functional, cell-based; method in brief: as §2
[6] = Immunostimulatory activity in polymorphonuclear leukocytes (unknown origin) assessed as induction of oxidative burst after 40 mins by fluorescence assay relative to ingenol 3-angelate; format: functional
Method in brief: (§3)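 PMN were isolated from fresh buffy coats. Cells were incubated 40 min at ambient temperature with titrated compound (top concentration 10 µM) pre-mixed with hydroethidine. Respiratory burst was read as fluorescence at ex 485/em 579 nm. EC50 is the concentration giving 50% of the maximum effect of ingenol 3-angelate; Emax is the maximal response relative to it.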

[7] = Immunostimulatory activity in polymorphonuclear leukocytes (unknown origin) assessed as induction of oxidative burst after 40 mins by fluorescence assay; format: functional, cell-based; method in brief: as §3
[8] = Chemical stability of the compound in aqueous buffer with less than 30% organic solvent assessed as compound recovery at pH 7.4 measured over 16 hrs by HPLC analysis; format: physicochemical; details: read-out: Drug recovery
Method in brief: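 A DMSO stock was diluted into pre-heated (37 °C) aqueous buffer pH 7.4 to ≤30% v/v organic content. The solution was held at 37 °C in the HPLC autosampler and injected within 5 min, then repeatedly over 16 h. Recovery was taken from the decrease in compound peak area, with UV detection normally at 270 nm.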

Sequence of Protein kinase C delta type (Q05655 whole entry): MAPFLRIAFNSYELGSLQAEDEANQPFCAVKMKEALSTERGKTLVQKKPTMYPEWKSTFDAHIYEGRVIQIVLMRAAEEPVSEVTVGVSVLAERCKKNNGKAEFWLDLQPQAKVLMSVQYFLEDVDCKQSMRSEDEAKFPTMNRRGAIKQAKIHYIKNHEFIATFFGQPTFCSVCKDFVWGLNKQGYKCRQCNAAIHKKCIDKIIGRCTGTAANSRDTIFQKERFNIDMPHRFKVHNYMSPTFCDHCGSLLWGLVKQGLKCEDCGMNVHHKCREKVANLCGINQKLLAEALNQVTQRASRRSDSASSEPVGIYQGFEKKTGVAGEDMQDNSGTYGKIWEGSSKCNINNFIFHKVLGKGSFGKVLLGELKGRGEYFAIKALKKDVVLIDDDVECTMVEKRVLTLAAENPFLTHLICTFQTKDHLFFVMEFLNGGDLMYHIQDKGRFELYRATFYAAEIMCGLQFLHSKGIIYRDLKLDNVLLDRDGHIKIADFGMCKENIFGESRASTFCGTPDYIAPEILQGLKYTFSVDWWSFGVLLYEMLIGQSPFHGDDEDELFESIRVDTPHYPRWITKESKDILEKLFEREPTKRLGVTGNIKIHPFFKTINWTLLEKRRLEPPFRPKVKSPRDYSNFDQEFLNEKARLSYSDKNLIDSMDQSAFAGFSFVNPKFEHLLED

| Compound | EC50 [1] [nM] | CC50 (HeLa) [µM] | Emax (Keratinocyte [2]) [%] | EC50 (Keratinocyte [3]) [nM] | Emax (Keratinocyte [4]) [%] | EC50 (Keratinocyte [5]) [nM] | Emax [6] [%] | EC50 [7] [nM] | remaining at 16 h [8] [%] |
| --- | --- | --- | --- | --- | --- | --- | --- | --- | --- |
| CC1=C[C@]23C(=O)[C@@H](C=C(CO)[C@@H](O)[C@]2(O)[C@H]1OC(=O)c1ccccc1Br)[C@H]1[C@@H](C[C@H]3C)C1(C)C | 3.8 | 141 | 93 | 2.3 | 96 | 8.2 | 99 | 4.3 | 44 |
| CC1=C[C@]23C(=O)[C@@H](C=C(CO)[C@@H](O)[C@]2(O)[C@H]1OC(=O)c1ccccc1-c1ccccc1)[C@H]1[C@@H](C[C@H]3C)C1(C)C | 3.3 | 77 | 87 | 1.5 | 91 | 1.6 | 105 | 16 | 77 |
| CC1=C[C@]23C(=O)[C@@H](C=C(CO)[C@@H](O)[C@]2(O)[C@H]1OC(=O)c1ccccc1Oc1ccccc1)[C@H]1[C@@H](C[C@H]3C)C1(C)C | 13.1 | 83 | 87 | 1.1 | 86 | 1.4 | 98 | 9.4 | 80 |
| CC1=C[C@]23C(=O)[C@@H](C=C(CO)[C@@H](O)[C@]2(O)[C@H]1OC(=O)c1ccccc1Nc1ccccc1)[C@H]1[C@@H](C[C@H]3C)C1(C)C | 4.2 | 307 | 103 | 3.7 | 120 | 5 | 129 | 11 | 58 |
| CNc1ccccc1C(=O)O[C@H]1C(C)=C[C@]23C(=O)[C@@H](C=C(CO)[C@@H](O)[C@]12O)[C@H]1[C@@H](C[C@H]3C)C1(C)C | 2.5 | 95 | 99 | 0.79 | 134 | 1 | 113 | 6.7 | 68 |
| CC1=C[C@]23C(=O)[C@@H](C=C(CO)[C@@H](O)[C@]2(O)[C@H]1OC(=O)c1c(C)cccc1C)[C@H]1[C@@H](C[C@H]3C)C1(C)C | 10.8 | 97 | 66 | 62 | 61 | 83 | 123 | 13 | > 95 |
| CC1=C[C@]23C(=O)[C@@H](C=C(CO)[C@@H](O)[C@]2(O)[C@H]1OC(=O)c1c(C)cccc1N)[C@H]1[C@@H](C[C@H]3C)C1(C)C | 8 | 146 | 118 | 8.2 | 108 | 12 | 117 | 8.6 | > 95 |
| CC1=C[C@]23C(=O)[C@@H](C=C(CO)[C@@H](O)[C@]2(O)[C@H]1OC(=O)c1c(C)cccc1O)[C@H]1[C@@H](C[C@H]3C)C1(C)C | 13.4 | 199 | 105 | 71 | 156 | 98 | 125 | 9.4 | > 95 |

Reference: ChEMBL document CHEMBL3102768, “Synthesis, biological evaluation and SAR of 3-benzoates of ingenol for treatment of actinic keratosis and non-melanoma skin cancer” (Bioorg Med Chem Lett, 2014)
